The source made the active and inactive calls. The rule behind the calls is not given here.
Columns and labels:
[1] = target: T1, Histamine H3 receptor (Homo sapiens, UniProt Q9Y5N1); experiment: Displacement of [3H]RAMHA from human histamine H3 receptor transfected in SK-N-MC cells; format: cell-based
Method in brief: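 Membranes from SK-N-MC cells stably expressing human H3 receptor, incubated 60 min at room temperature with 0.5 nM [3H](R)-α-methylhistamine in 50 mM Tris–HCl/5 mM EDTA, pH 7.4; compounds 0.01 nM–10 µM. Filtration, two ice-cold washes, scintillation counting. Non-specific binding: 10 µM histamine. IC50 estimated from displacement curves.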

[2] = target: Histamine H3 receptor (Rattus norvegicus, UniProt Q9QYN8); experiment: Displacement of [3H]RAMHA from histamine H3 receptor in rat brain membranes; format: cell membranes
Sequence of Histamine H3 receptor (Rattus norvegicus, UniProt Q9QYN8) (Q9QYN8 whole entry): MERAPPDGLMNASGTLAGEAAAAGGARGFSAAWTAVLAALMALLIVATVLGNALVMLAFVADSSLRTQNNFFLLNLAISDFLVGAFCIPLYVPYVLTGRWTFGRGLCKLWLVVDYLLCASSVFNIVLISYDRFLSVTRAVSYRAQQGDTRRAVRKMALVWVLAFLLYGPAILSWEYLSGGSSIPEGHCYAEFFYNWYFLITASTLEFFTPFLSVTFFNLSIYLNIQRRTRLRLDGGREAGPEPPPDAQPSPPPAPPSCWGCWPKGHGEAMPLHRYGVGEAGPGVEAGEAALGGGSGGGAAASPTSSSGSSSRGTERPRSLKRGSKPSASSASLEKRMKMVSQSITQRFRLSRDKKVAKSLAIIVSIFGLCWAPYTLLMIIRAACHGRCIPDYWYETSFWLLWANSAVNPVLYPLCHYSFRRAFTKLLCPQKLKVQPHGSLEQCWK
Method in brief: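 Rat cerebral cortex membranes incubated 60 min at room temperature with 0.5 nM [3H](R)-α-methylhistamine in 50 mM Tris–HCl/0.5 mM EDTA/50 mM NaCl, pH 7.4; compounds 0.01 nM–10 µM. Rapid filtration, two ice-cold buffer washes, scintillation counting. Non-specific binding: 10 µM thioperamide. IC50 from displacement curves; mean of three experiments.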

[3] = target: Histamine H1 receptor (Cavia porcellus) (UniProt P31389); experiment: Activity at histamine H1 receptor in isolated guinea pig ileum up to 10 uM; format: functional, tissue-based
Sequence of Histamine H1 receptor (Cavia porcellus) (P31389 whole entry): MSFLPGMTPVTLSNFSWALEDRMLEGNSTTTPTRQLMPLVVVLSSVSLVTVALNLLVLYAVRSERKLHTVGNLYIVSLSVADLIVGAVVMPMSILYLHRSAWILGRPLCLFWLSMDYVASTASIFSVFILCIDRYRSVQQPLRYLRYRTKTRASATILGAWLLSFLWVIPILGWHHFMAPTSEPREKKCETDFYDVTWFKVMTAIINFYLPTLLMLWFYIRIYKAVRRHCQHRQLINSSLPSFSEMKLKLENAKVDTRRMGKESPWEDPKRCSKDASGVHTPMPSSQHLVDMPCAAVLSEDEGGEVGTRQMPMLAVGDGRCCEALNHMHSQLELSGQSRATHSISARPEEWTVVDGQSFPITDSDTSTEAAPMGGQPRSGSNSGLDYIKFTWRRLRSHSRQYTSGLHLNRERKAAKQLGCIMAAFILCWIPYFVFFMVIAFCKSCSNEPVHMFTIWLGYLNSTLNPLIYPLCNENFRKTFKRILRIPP

[4] = target: Histamine H2 receptor (Cavia porcellus) (UniProt P47747); experiment: Activity at histamine H2 receptor in isolated guinea pig atrium up to 10 uM; format: functional, tissue-based; conditions: Cardiac atrium
Sequence of Histamine H2 receptor (Cavia porcellus) (P47747 whole entry): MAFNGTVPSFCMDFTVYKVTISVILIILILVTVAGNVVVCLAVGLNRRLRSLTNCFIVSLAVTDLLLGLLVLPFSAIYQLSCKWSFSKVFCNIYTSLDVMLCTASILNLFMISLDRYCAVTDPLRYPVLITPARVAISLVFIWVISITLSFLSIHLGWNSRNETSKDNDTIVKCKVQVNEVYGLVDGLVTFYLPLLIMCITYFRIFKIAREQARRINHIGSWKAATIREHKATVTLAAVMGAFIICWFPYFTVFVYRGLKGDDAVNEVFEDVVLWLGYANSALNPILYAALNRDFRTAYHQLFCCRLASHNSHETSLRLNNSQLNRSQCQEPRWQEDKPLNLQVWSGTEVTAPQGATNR

[5] = target: Histamine H3 receptor (Cavia porcellus) (UniProt Q9JI35); experiment: Activity at histamine H3 receptor assessed as RAMHA-induced inhibition of electrically-stimulated guinea pig isolated ileum; format: functional, tissue-based; conditions: filed as antagonist
Sequence of Histamine H3 receptor (Cavia porcellus) (Q9JI35 whole entry): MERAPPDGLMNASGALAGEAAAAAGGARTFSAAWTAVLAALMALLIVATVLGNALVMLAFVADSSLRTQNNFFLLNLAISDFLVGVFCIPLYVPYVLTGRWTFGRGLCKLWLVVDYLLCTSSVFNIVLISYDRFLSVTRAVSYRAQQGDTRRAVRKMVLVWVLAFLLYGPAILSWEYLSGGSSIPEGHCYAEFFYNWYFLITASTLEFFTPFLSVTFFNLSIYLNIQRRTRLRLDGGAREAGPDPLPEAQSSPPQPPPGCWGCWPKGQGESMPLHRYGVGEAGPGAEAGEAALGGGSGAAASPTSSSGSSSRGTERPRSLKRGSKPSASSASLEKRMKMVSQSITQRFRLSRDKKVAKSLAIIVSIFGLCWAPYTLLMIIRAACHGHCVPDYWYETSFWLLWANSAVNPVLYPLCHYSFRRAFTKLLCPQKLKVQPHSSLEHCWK

[6] = target: T1, Histamine H3 receptor; experiment: Antagonist activity against histamine H3 receptor assessed as beta galactosidase reporter gene transactivation in SK-N-MC cells; format: functional, cell-based
Method in brief: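 SK-N-MC cells expressing human H3 receptor; compounds (0.1 nM–10 µM) added to media, 5 min later forskolin (5 µM) and cumulative (R)-α-methylhistamine (0.1 nM–1 µM). After 6 h at 37 °C, cells lysed (0.5% Triton, 40 mM β-mercaptoethanol); read-out by absorbance 570 nm after overnight incubation at 20 °C.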

[7] = target: T2, Acetylcholinesterase (Rattus norvegicus) (UniProt P37136); experiment: Inhibition of AChE in rat brain at 10 uM; format: tissue-based
T2 sequence (whole entry): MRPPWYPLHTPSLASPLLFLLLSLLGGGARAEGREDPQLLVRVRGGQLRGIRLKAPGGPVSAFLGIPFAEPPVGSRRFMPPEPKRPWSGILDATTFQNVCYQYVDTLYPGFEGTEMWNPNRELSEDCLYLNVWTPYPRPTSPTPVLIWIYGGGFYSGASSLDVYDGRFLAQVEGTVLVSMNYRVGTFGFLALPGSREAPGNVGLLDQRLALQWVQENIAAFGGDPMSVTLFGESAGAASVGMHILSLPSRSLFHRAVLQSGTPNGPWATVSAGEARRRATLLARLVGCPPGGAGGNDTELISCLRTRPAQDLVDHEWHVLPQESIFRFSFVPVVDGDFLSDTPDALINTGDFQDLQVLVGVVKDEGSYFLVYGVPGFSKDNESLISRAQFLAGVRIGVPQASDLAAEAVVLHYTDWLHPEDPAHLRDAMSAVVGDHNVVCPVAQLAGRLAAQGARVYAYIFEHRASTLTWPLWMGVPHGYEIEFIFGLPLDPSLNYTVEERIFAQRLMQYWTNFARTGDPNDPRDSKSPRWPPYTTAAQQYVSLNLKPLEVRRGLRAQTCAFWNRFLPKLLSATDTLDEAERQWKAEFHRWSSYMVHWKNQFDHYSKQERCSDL

T1 sequence (Q9Y5N1 whole entry): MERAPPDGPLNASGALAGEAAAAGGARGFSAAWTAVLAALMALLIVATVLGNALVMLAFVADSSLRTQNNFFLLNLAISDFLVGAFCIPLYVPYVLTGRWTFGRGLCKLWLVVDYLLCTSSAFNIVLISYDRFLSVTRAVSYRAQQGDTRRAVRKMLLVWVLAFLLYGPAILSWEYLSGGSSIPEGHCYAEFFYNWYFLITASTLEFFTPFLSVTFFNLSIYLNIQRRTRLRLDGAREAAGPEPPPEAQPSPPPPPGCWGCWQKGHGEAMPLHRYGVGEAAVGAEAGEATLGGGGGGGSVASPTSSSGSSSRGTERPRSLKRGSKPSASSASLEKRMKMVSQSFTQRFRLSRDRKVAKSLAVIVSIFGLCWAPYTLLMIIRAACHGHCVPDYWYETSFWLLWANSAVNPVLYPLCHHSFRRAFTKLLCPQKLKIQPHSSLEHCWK

| Structure (SMILES) | Ki [1] [nM] | Ki [2] [nM] | Activity [3] | Activity [4] | Activity [5] | pKb [6] | inhibition [7] [%] |
| --- | --- | --- | --- | --- | --- | --- | --- |
| NCc1ccc(-c2ccc(CN)cc2)cc1 | 4470 | 8710 | inactive | inactive | Antagonist |  |  |
| c1cc(-c2ccc(CNC3CCCCC3)cc2)ccc1CNC1CCCCC1 | 562 | 2090 | inactive | inactive | Antagonist |  |  |
| c1cc(-c2ccc(CN3CCCCC3)cc2)ccc1CNC1CCCCC1 | 1.7 | 9.12 | inactive | inactive | Antagonist |  | 50 |
| CN(C)Cc1ccc(-c2ccc(CN(C)C)cc2)cc1 | 1.86 | 6.61 | inactive | inactive | Antagonist |  |  |
| CC1CCN(Cc2ccc(-c3ccc(CN4CCC(C)CC4)cc3)cc2)CC1 | 6.17 | 15.1 | inactive | inactive | Antagonist |  | 50 |
| CCCCCNCc1ccc(-c2ccc(CNCCCCC)cc2)cc1 | 759 | 3310 | inactive | inactive | Antagonist |  |  |
| c1cc(-c2ccc(CCN3CCCCC3)cc2)ccc1CCN1CCCCC1 | 1.17 | 3.98 | inactive | inactive | Antagonist |  |  |
| c1cc(-c2ccc(CN3CCOCC3)cc2)ccc1CN1CCOCC1 | 12.3 | 81.3 | inactive | inactive | Antagonist |  |  |

More lines, in order of falling Ki [1], values ahead:

| Ki [1] [nM] | Ki [2] [nM] | Activity [3] | Activity [4] | Activity [5] | pKb [6] | Structure (SMILES) | inhibition [7] [%] |
| --- | --- | --- | --- | --- | --- | --- | --- |
| 1410 | 3890 | inactive | inactive | Antagonist |  | CC(=O)N1CCN(Cc2ccc(-c3ccc(CN4CCN(C(C)=O)CC4)cc3)cc2)CC1 |  |
| 1230 | 4070 | inactive | inactive | Antagonist |  | c1cc(CN2CCCCC2)ccc1CN1CCCCC1 |  |
| 398 | 676 | inactive | inactive | Antagonist |  | CC1CC(C)CN(Cc2ccc(-c3ccc(CN4CC(C)CC(C)C4)cc3)cc2)C1 (stereo not drawn) |  |
| 46.8 | 115 | inactive | inactive | Antagonist |  | O=C1CCCCN1Cc1ccc(-c2ccc(CN3CCCCC3)cc2)cc1 |  |
| 37.2 | 214 | inactive | inactive | Antagonist |  | CN(Cc1ccc(-c2ccc(CN(C)C3CCCCC3)cc2)cc1)C1CCCCC1 |  |
| 6.31 | 46.8 | inactive | inactive | Antagonist |  | CC(=O)N1CCN(Cc2ccc(-c3ccc(CN4CCCCC4)cc3)cc2)CC1 |  |
| 0.339 | 1.2 | inactive | inactive | Antagonist | 8.77 | c1cc(-c2ccc(CN3CCCCC3)cc2)ccc1CN1CCCCC1 |  |
